# Most compounds without a hit are left out; they make up all but 4.3% or so of the library.
# RAM inhibit – blocks the yeast RAM network; S. cerevisiae dse1pr::URA3 reporter, 5-FOA growth OD615, 2 d; analog-sensitive cbk1-as2 kinase mutant strain; inhibition, % at 50 µM; actives 1.8% (n = 190,000); AID 868;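 active = inhibition above a set limit, 3 SD over mean compound inhibition, cut at about 8.4% in these data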;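 note: 0% = DMSO-only wells with no growth and 100% = 10 µM 1-NA-PP1 full growth; inhibition rescues growth on 5-FOA so higher OD means more RAM inhibition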
# WT yeast gro inh – growth inhibition of WT yeast, mitochondrial fusion screen. mitochondrial fusion phenotypic screen, WT strain. inhibition, % at 10 µM. actives 2.1% (n = 190,000); in the data active = inhibition above about 58%; tested in S. cerevisiae
# Yeast life ext – yeast lifespan extension. S. cerevisiae growth with nicotinamide, OD615; deaD strain in restrictive glucose medium. inhibition of the nicotinamide effect, % at 10 µM. actives 0.68% (n = 130,000);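 active = inhibition above a set limit, placed 3 SD over the median of all compounds, cut at about 26% in these data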;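 note: 0% = nicotinamide-treated wells and 100% = cells grown without nicotinamide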
#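 Test system – modified budding yeast, DeaD strain · Compound – single dose 10 µM compound, 0.25% DMSO · Times – culture preincubation 4 h, compound exposure 48 h, both 30 °C · Detection – optical density (absorbance) at 615 nm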
# Yeast growth inh – reduces growth of yeast BB579 in restrictive medium | S. cerevisiae BB579 growth, OD615, 48 h | inhibition, % at 10 µM | actives 0.51% (n = 140,000) | AID 804;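 active = inhibition above a set limit, 3 SD over the mean compound inhibition, cut at about 44% in these data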
#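 System: Saccharomyces cerevisiae DeaD strain BB579, replicative lifespan model yeast | Buffer or medium: Restrictive glucose-based CSMM-D medium | Times: 4 h preincubation and 48 h exposure at 30 °C | Detection: OD615 turbidity measurement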
# RAM 5-FOA – RAM network inhibition, efflux-deficient strain; shares compounds with RAM inhibit; S. cerevisiae efflux-deficient reporter strain, 5-FOA growth OD615, 2 days; max inhibition, %; 1,200 tested, under 10 active; call rule not given here;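 note: plate controls were vehicle for no effect and reference inhibitor for full effect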
# Active calls of the source: *; nt = no result shown.
SMILES,RAM inhibit,WT yeast gro inh,Yeast life ext,Yeast growth inh,RAM 5-FOA
COc1ccc(C(=O)NCC(=O)OCc2cccc(Br)c2)cc1,13*,12,-15,-33,3
CCOc1cc(S(=O)(=O)Nc2ccc(CC)cc2)ccc1Cl,14*,25,11,-69,1
CCN(CC)C(=O)Cn1cc(SCC(=O)NC2CCCC2)c2ccccc21,1,6,nt,nt,nt
Cc1cc(C)c(OCC(O)CN2CCN(c3ccccn3)CC2)c(C)c1 (centres undefined),0,5,nt,nt,nt
COc1ccc(NC(=O)CSc2ncnc3c2cnn3CCc2ccccc2)cc1,4,7,-22,-7,nt
Cc1ccc(NC(=O)CN(C)C(=O)COc2ccc(C(=O)c3ccc(F)cc3)cc2)cc1,4,10,-5,-14,nt
O=S(=O)(c1ccc(Br)s1)N1CCC(Cc2ccccc2)CC1,1,-4,-2,18,nt
O=C(NCCn1ccc2ccccc21)c1cccc([N+](=O)[O-])c1,1,-2,nt,nt,nt
CCC1Oc2ccc(C)cc2N(CC(=O)NCCN2C(C)CCCC2C)C1=O (centres undefined),0,10,-11,-2,nt
Cc1oc2ccc(OC(=O)COc3c(F)c(F)c(F)c(F)c3F)cc2c1C(=O)OC(C)C,13*,5,4,-26,2
COc1ccc(-c2nn(-c3ccccc3)cc2CO)cc1,0,-5,-34,-46,nt
Cc1ccc(/C=C/c2ccc(=O)n(Cc3ccccc3Cl)n2)cc1,13*,62*,-8,-29,3
CC1=C(C)CC2(SC1)C(=O)N(c1ccccc1)N=C2N (centres undefined),1,10,nt,nt,nt
COc1ccc(/C=C/C(=O)c2ccccc2)cc1COc1ccc(F)cc1,19*,-8,-11,-52,6
CC(=O)Oc1ccc2c(C)cc(=O)oc2c1,1,-9,-9,0,nt
CCOC(=O)/C(C#N)=C(C)/C=C1\Sc2ccccc2N1CC,22*,6,0,-49,3
CCCc1cc(C(=O)Cc2ccc(C(=O)OCC)o2)c(O)cc1O,4,10,-9,-12,nt
Cc1ccc(-c2cccc(C(=O)NCCc3ccccc3)n2)c2ccccc12,14*,29,0,-39,6
CCCCSc1nnc([C@H](CC(C)C)NC(=O)OC(C)(C)C)o1,16*,6,-11,12,2
CCN(CC)S(=O)(=O)c1ccc(OC)c(NC(=O)CSc2cc(C)ccc2C)c1,15*,29,5,-32,3
O=C(NCc1ccccc1)c1cccc(COc2ccc(Cl)cc2)c1,4,50,-12,7,nt
COc1ccc(NC(=O)C23CC4CC(C2)CC(c2ccccc2)(C4)C3)c(OC)c1,13*,21,0,-25,4
Cc1ccc(N=c2oc3cc(O)ccc3cc2C(N)=O)cc1,27*,-5,-2,-59,1
COc1ccc(/C=C/C(=O)OCc2csc(-c3ccccc3)n2)cc1OC,16*,26,0,-49,2
CC(=O)c1ccc(OCc2ccc(Oc3c(Cl)cccc3[N+](=O)[O-])cc2)cc1,13*,13,5,-14,1
SMILES,RAM inhibit,WT yeast gro inh,Yeast life ext,Yeast growth inh,RAM 5-FOA
O=C(O)c1cc(N2N=C(C(F)(F)F)/C(=C/C=C/c3ccco3)C2=O)ccc1Cl,14*,11,nt,nt,6
Fc1ccc(N2CCN(c3nc(-c4ccco4)cc(C(F)(F)F)n3)CC2)cc1,14*,8,-7,-44,4
O=C(COC(=O)c1ccccc1-c1nc2ccccc2s1)Nc1ccccc1C(F)(F)F,15*,35,9,-9,2
O=C(/C=C/c1ccc2c(c1)OCCCO2)c1ccc2ccccc2c1O,12*,-3,0,-30,6
COc1ccc(CC(=S)N2CCOCC2)cc1,1,-1,-6,-19,nt
O=C(NC(=S)N(Cc1ccccc1)Cc1ccccc1)c1ccccc1F,12*,4,52,-32,1
O=c1c2ccccc2sn1-c1ccccc1,3,95,41*,-7,nt
C=CCn1c(-c2cccn(Cc3ccc(Cl)cc3)c2=O)n[nH]c1=S,13*,6,5,-20,9
Cn1ncc2c(NNC(=O)c3ccccc3Cl)ncnc21,2,1,6,4,nt

# Bioassay records (PubChem BioAssay)
